Reference: ChEMBL document CHEMBL1921780, “Novel 3-nitro-1H-1,2,4-triazole-based aliphatic and aromatic amines as anti-chagasic agents” (J Med Chem, 2011)

Assays:
L6 = experiment: Cytotoxicity against rat L6 cells after 72 hrs by alamar blue assay; assay type: cell-based; settings: L6, 72 h
Outline: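 Run in 96-well plates with a compound dose series. T. cruzi was tested as amastigotes inside infected L6 rat skeletal myoblasts. Uninfected L6 cells were used for cytotoxicity. IC50 was obtained by linear regression from sigmoidal dose–inhibition curves.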

[1] = Selectivity index, ratio of IC50 for rat L6 cells to IC50 for Trypanosoma brucei rhodesiense STIB 900; assay type: toxicity, cell-based; settings: L6 cells versus Trypanosoma brucei rhodesiense STIB 900, read-out: Ratio IC50
Outline: (§1)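 Selectivity index is the L6 myoblast IC50 divided by the IC50 for each parasite. L. donovani was tested as axenic amastigotes. Both IC50s came from 96-well dose-response screens fitted by linear regression of sigmoidal curves.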

[2] = Dissociation constant, pKa of the compound; assay type: physicochemical
Leishmania donovani = experiment: Antileishmanial activity against Leishmania donovani MHOM-ET-67/L82 axenic amastigotes after 72 hrs by alamar blue assay; settings: MHOM-ET-67/L82, 72 h
Trypanosoma cruzi [3] = experiment: Ratio of benznidazole IC50 to compound IC50 for Trypanosoma cruzi Tulahuen C4 infected in rat L6 cells after 72 hrs by alamar blue assay; assay type: functional
Trypanosoma cruzi [4] = experiment: Antitrypanosomal activity against amastigotes of Trypanosoma cruzi Tulahuen C4 infected in rat L6 cells after 72 hrs by alamar blue assay; settings: Tulahuen C4, L6, 72 h
[5] = Selectivity index, ratio of IC50 for rat L6 cells to IC50 for Leishmania donovani MHOM-ET-67/L82; assay type: toxicity, cell-based; settings: L6 cells versus Leishmania donovani MHOM-ET-67/L82, read-out: Ratio IC50; outline: as §1
[6] = test system: Trypanosoma brucei rhodesiense; experiment: Antitrypanosomal activity against blood stream form of Trypanosoma brucei rhodesiense STIB 900 […] after 72 hrs by alamar blue assay; assay type: functional, organism-based; settings: STIB 900, 72 h
[7] = Selectivity index, ratio of IC50 for rat L6 cells to IC50 for Trypanosoma cruzi Tulahuen C4; assay type: toxicity, cell-based; settings: L6 cells versus Trypanosoma cruzi Tulahuen C4, read-out: Ratio IC50; outline: as §1
[8] = test system: Trypanosoma brucei brucei; experiment: Antitrypanosomal activity against blood-stream Trypanosoma brucei brucei after 3 days by alamar blue assay; assay type: functional, organism-based; settings: 72 h
Outline: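 Bloodstream-form parasites seeded at 1 × 10^3 per ml in growth medium with a range of nitrotriazole or nifurtimox concentrations, no tetracycline. Incubated 3 days at 37 °C, then Alamar blue added for a further 16 h. IC50 taken from culture cell density.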

Row | Compound | IC50 (L6) | selectivity ratio [1] | pKa [2] | IC50 (Leishmania donovani) | Ratio IC50 (Trypanosoma cruzi [3]) | IC50 (Trypanosoma cruzi [4]) | selectivity ratio [5] | IC50 [6] | selectivity ratio [7] | IC50 [8]
1 | Cl.O=[N+]([O-])c1ncn(CCCNc2c3ccccc3nc3ccccc23)n1 | 20.5 µM | 34 | 9.2 | 35.4 µM | 9.6 | 0.14 µM | 1 | 0.611 µM | 147 | –
2 | COc1ccc2nc3cc(Cl)ccc3c(NCCCCn3cnc([N+](=O)[O-])n3)c2c1 | 9.94 µM | 74 | 8.84 | 10.2 µM | – | 0.151 µM | 1 | 0.134 µM | 66 | –
3 | O=[N+]([O-])c1nccn1CCNc1c2ccccc2nc2ccccc12 | 0.308 µM | – | – | 9.09 µM | – | 0.996 µM | – | 0.996 µM | – | –
4 | O=[N+]([O-])c1nccn1CCCCNc1c2ccccc2nc2ccccc12 | 1.68 µM | 3 | – | 14.8 µM | – | 0.926 µM | – | 0.601 µM | 2 | –
5 | O=[N+]([O-])c1nccn1CCCNc1ccnc2cc(Cl)ccc12 | 24.9 µM | 18 | – | 54.4 µM | – | 1.04 µM | – | 1.4 µM | 24 | –
6 | O=[N+]([O-])c1nccn1CCCCNc1ccnc2cc(Cl)ccc12 | 66.8 µM | 36 | – | 39.1 µM | – | 3.51 µM | 2 | 1.87 µM | 19 | –
7 | Cc1nc(NCCCn2ccnc2[N+](=O)[O-])c2ccccc2n1 | 31.6 µM | 9 | – | 68.3 µM | – | 2.1 µM | – | 3.46 µM | 15 | –
8 | O=[N+]([O-])c1nccn1CCCCNc1nc(-c2ccccc2)nc2ccccc12 | 32.5 µM | 12 | – | 6.17 µM | – | 3.63 µM | 5 | 2.76 µM | 9 | –
9 | Cc1nc(C(F)(F)F)nc(NCCCn2ccnc2[N+](=O)[O-])c1C | > 236 µM | > 16 | – | 20.1 µM | – | 4.28 µM | > 12 | 15.2 µM | > 55 | –
10 | Cc1cc(NCCCn2ccnc2[N+](=O)[O-])nc(N)n1 | > 287 µM | > 28 | – | > 95.7 µM | – | 7.08 µM | – | 10.3 µM | > 41 | –
11 | Cc1cc(NCCCCn2ccnc2[N+](=O)[O-])nc(N)n1 | > 275 µM | > 23 | – | 98.1 µM | – | 41.8 µM | > 3 | 11.8 µM | > 7 | –
12 | COc1cc2nc(Cl)nc(NCCCCn3ccnc3[N+](=O)[O-])c2cc1OC | 16.5 µM | 7 | – | 3.63 µM | – | 0.968 µM | 5 | 2.26 µM | 17 | –
13 | O=[N+]([O-])c1nccn1CCCCNc1nc(-c2ccccc2)nc(Cl)c1-c1ccccc1 | 11.7 µM | 1 | – | 12.4 µM | – | 9.67 µM | 1 | 15.5 µM | 1 | –
14 | O=C1C(Cl)=C(NCCCn2ccnc2[N+](=O)[O-])C(=O)c2ccccc21 | 3.91 µM | 6 | – | 0.516 µM | – | 30.1 µM | 8 | 0.621 µM | – | –
15 | Cl.O=[N+]([O-])c1ncn(CCCCNc2ccnc3cc(C(F)(F)F)ccc23)n1 | 114 µM | 973 | 7.53 | 137 µM | 4.4 | 0.305 µM | 1 | 0.117 µM | 373 | –
16 | Clc1ccc2c(NCCCCn3cncn3)ccnc2c1 | > 298 µM | > 14 | – | > 298 µM | – | 92.1 µM | – | 21.8 µM | > 3 | –
17 | Cl.O=[N+]([O-])c1ncn(CCCCNc2nc(-c3ccccc3)nc3ccccc23)n1 | 77 µM | 137 | 5.06 | 8.69 µM | 0.8 | 1.74 µM | 9 | 0.562 µM | 44 | –

Row | Compound | IC50 (L6) | selectivity ratio [1] | pKa [2] | IC50 (Leishmania donovani) | Ratio IC50 (Trypanosoma cruzi [3]) | IC50 (Trypanosoma cruzi [4]) | selectivity ratio [5] | IC50 [6] | selectivity ratio [7] | IC50 [8]
18 | Cc1cc(NCCCn2cnc([N+](=O)[O-])n2)nc(N)n1 | > 286 µM | > 131 | – | > 95.4 µM | – | 33.7 µM | – | 2.19 µM | > 8 | –
19 | Cl.O=[N+]([O-])c1ncn(CCCNc2ccnc3cccnc23)n1 | 133 µM | 60 | 6.81 | 182 µM | 1.3 | 1.03 µM | 1 | 2.22 µM | 129 | > 10 µM
20 | Cl.O=[N+]([O-])c1ncn(CCCCNc2ccnc3cccnc23)n1 | 95.8 µM | 220 | 6.81 | > 276 µM | 2.9 | 0.46 µM | – | 0.435 µM | 208 | –
21 | O=C1C(Cl)=C(NCCCn2cnc([N+](=O)[O-])n2)C(=O)c2ccccc21 | 7.16 µM | 8 | – | 6.53 µM | – | 15.6 µM | 1 | 0.882 µM | – | –
22 | O=[N+]([O-])c1nccn1CCCNCc1cc(C(F)(F)F)cc(C(F)(F)F)c1 | 140 µM | 10 | – | > 69.4 µM | – | 24.5 µM | < 2 | 13.8 µM | 6 | –
23 | O=[N+]([O-])c1nccn1CCCN(Cc1ccc(C(F)(F)F)cc1)Cc1ccc(C(F)(F)F)cc1 | > 172 µM | > 7 | – | 6.49 µM | – | 3.77 µM | > 27 | 23 µM | > 46 | –
24 | O=[N+]([O-])c1nccn1CCCN(Cc1cccc(C(F)(F)F)c1)Cc1cccc(C(F)(F)F)c1 | 79.6 µM | 4 | – | 4.27 µM | – | 8.02 µM | 19 | 21.6 µM | 10 | –
25 | O=[N+]([O-])c1ncn(CCCN(Cc2cc(C(F)(F)F)cc(C(F)(F)F)c2)Cc2cc(C(F)(F)F)cc(C(F)(F)F)c2)n1 | 78.8 µM | 10 | – | 4.87 µM | – | 1.96 µM | 16 | 8.17 µM | 40 | –
26 | FC(F)(F)c1cc(CNCCCCn2cncn2)cc(C(F)(F)F)c1 | > 224 µM | > 7 | – | 172 µM | – | 123 µM | > 1 | 32.3 µM | > 2 | –
27 | O=[N+]([O-])c1nccn1CCCNCc1ccc2cc(Br)ccc2n1 | 137 µM | 16 | – | 80.3 µM | – | 6.05 µM | 2 | 8.56 µM | 23 | –
28 | O=[N+]([O-])c1nccn1CCCN(Cc1ccc2cc(Br)ccc2n1)Cc1ccc2cc(Br)ccc2n1 | 93.6 µM | 7 | – | 18.7 µM | – | 4.67 µM | 5 | 14.2 µM | 20 | –
29 | Cl.O=[N+]([O-])c1ncn(CCCNCc2ccc3ccc(Cl)cc3n2)n1 | 143 µM | 136 | 8.76 | 63.8 µM | 4.3 | 0.311 µM | 2 | 1.05 µM | 460 | –
30 | Cl.O=[N+]([O-])c1ncn(CCCN(Cc2ccc3ccc(Cl)cc3n2)Cc2ccc3ccc(Cl)cc3n2)n1 | 71.6 µM | 78 | 6.87 | 9.58 µM | 3.8 | 0.358 µM | 7 | 0.917 µM | 200 | –
31 | Cl.O=[N+]([O-])c1ncn(CCCN(Cc2ccc3cc(Br)ccc3n2)Cc2ccc3cc(Br)ccc3n2)n1 | 46 µM | 99 | 6.87 | 9.33 µM | 4.2 | 0.32 µM | 5 | 0.463 µM | 144 | –
32 | Cl.O=[N+]([O-])c1ncn(CCCNCc2ccc(C(F)(F)F)cc2)n1 | 122 µM | 34 | 9.65 | 159 µM | 4.2 | 0.32 µM | 1 | 3.61 µM | 383 | –
33 | O=[N+]([O-])c1nccn1CCCN1CCN(Cc2ccc(C(F)(F)F)cc2)CC1 | > 191 µM | > 13 | – | > 191 µM | – | 20.7 µM | – | 15.3 µM | > 9 | –
34 | Nc1nc(N)nc(Nc2ccc([As]3SCC(CO)S3)cc2)n1 (centres undefined) [MELARSOPROL] | – | – | – | – | – | – | – | 0.01 µM | – | –
